# Laboratory results as given in PubChem BioAssay AID493037 (Johns Hopkins Ion Channel Center, 2011).
# Molecular target: Potassium voltage-gated channel subfamily KQT member 2 (Rattus norvegicus) (UniProt O88943)
# Experiment: concentration-dependent KCNQ2 opening potency – cell-based, FluxOR thallium flux, mode of action, dose response (AID 493037)
# Conditions: KCNQ2-expressing cells, FluxOR thallium flux fluorescence
# How it was run: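 Test system: CHO cells expressing KCNQ2 potassium channel, loaded with FluxOR dye; Incubation: compound pre-incubation 20 min at room temperature; Measured by: thallium-flux fluorescence using FluxOR thallium-sensitive dye.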
# Potassium voltage-gated channel subfamily KQT member 2 (Rattus norvegicus), sequence (O88943 whole entry, looked up): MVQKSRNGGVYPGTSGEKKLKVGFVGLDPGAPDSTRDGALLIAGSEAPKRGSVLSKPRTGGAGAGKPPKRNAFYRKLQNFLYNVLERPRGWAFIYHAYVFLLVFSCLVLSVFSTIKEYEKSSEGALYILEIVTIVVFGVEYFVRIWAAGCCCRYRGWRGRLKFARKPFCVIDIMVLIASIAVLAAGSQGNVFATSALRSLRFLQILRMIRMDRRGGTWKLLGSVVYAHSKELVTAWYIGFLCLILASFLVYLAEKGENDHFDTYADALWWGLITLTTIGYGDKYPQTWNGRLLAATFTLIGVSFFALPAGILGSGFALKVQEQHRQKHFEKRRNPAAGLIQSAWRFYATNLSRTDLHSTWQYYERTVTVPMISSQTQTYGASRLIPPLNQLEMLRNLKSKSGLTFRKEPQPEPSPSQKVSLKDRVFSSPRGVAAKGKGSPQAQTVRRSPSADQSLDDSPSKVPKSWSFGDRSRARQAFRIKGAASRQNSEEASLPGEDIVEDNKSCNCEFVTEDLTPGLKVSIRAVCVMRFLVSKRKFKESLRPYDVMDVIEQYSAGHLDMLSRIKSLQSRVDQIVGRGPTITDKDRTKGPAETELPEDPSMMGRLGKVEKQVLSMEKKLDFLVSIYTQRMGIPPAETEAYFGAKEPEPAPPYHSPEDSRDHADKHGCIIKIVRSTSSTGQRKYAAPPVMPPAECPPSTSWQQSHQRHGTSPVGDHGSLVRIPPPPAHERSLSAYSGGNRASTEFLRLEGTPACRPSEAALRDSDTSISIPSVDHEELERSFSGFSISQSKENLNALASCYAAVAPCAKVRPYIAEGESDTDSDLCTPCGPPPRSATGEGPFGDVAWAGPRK
row,SMILES,EC50 [µM]
1,Cc1cc(C)c(NC(=O)CC(C)(C)C)c(Cl)c1,2.1
2,CCCCC(=O)Nc1c(C)cc(C)cc1Cl,3.75

# More lines, now with the values ahead:
row,EC50 [µM],SMILES
1,1.05,Cc1ccc(C)c(NC(=O)C2CC3CCC2C3)c1 (stereo not given)
2,2.05,Cc1cccc(C)c1NC(=O)C1CC2CCC1C2 (stereo not given)
3,0.359,Cc1cc(C)c(NC(=O)C2CC3CCC2C3)c(C)c1 (stereo not given)
